{"data": "Experimental data from different studies", "target": "Cyclin-dependent kinase 11B (CDK11B, Homo sapiens, UniProt P21127)", "method": "competition with immobilised ligand", "note": "Protocols differ between the studies behind these lines."}
{"Structure (SMILES)": "c1cncc(-c2cccc(Nc3nccc(NC4CCCCC4)n3)c2)c1", "observed": "binding", "concentration": "10 µM", "remaining binding": "80%"}
{"Structure (SMILES)": "COc1ccnn2ncc(-c3ccnc(N(C)C)n3)c12", "observed": "binding", "concentration": "1 µM", "remaining binding": "100%"}
{"Structure (SMILES)": "Cc1c(NC(=O)c2cc(C(N)=O)nc3cc(F)ccc23)c(C(F)(F)F)nn1Cc1ccc(C#N)cc1", "observed": "cell-free assay", "concentration": "1 µM", "remaining binding": "94%"}
{"Structure (SMILES)": "Cc1cnc(Nc2ccc(C(=O)N3CCC(N4CCCC4)CC3)cc2)nc1-c1cc2ccccc2s1", "observed": "binding", "concentration": "1 µM", "remaining binding": "100%"}
{"Structure (SMILES)": "C[C@@H]1CCN(c2nccc(-c3cnn4ncccc34)n2)C1", "observed": "binding", "concentration": "1 µM", "remaining binding": "97%"}
{"Structure (SMILES)": "O=C(c1ccc(Nc2ncc(Cl)c(-c3ccc(Cl)s3)n2)cc1)N1CCC(N2CCCC2)CC1", "observed": "binding", "concentration": "1 µM", "remaining binding": "46%"}
{"Structure (SMILES)": "Nc1ncc2c(n1)-c1c([nH]c3ccc(C#CC4CC4)cc13)CCCC2", "observed": "binding", "concentration": "1 µM", "remaining binding": "91%"}
{"Structure (SMILES)": "COc1ncc2cc3ccccc3nc2c1C#N", "observed": "cell-free assay", "concentration": "5 µM", "remaining binding": "100%"}
{"Structure (SMILES)": "CN(c1ccnc(CNc2nc(Nc3ccc4c(c3)CC(=O)N4)ncc2C(F)(F)F)n1)S(C)(=O)=O", "observed": "cell-free assay", "concentration": "1 µM", "remaining binding": "91%"}
{"Structure (SMILES)": "O=C(NCCCN1CCOCC1)c1ccc(Nc2nccc(-c3cc4ccccc4s3)n2)cc1", "observed": "binding", "concentration": "1 µM", "remaining binding": "57%"}
{"Structure (SMILES)": "Cc1nc(Cc2cccc(C(F)(F)F)c2)sc1-c1ccc(C(N)=O)nc1", "observed": "cell-free assay", "concentration": "1 µM", "remaining binding": "97%"}
{"Structure (SMILES)": "COc1cnc(Nc2cccc(S(N)(=O)=O)c2)nc1N1CCN(c2ccccc2)C(=O)C1", "observed": "binding", "concentration": "1 µM", "remaining binding": "100%"}
{"Structure (SMILES)": "CN(C)c1ncc(F)c(-c2cnn3ncccc23)n1", "observed": "binding", "concentration": "1 µM", "remaining binding": "100%"}
{"Structure (SMILES)": "CN(C)C(=O)Cn1cc(-c2nc([C@@](C)(c3ccc(-c4cnc(N)nc4)cc3)C3CC3)no2)cn1", "observed": "cell-free assay", "concentration": "1 µM", "remaining binding": "79%"}
{"Structure (SMILES)": "Cc1cnn2ncc(-c3ccnc(N(C)C)n3)c2c1", "observed": "binding", "concentration": "1 µM", "remaining binding": "95%"}
{"Structure (SMILES)": "COc1cnc(Nc2cccc(S(N)(=O)=O)c2)nc1N1CCN(c2ccccc2)CC1", "observed": "binding", "concentration": "1 µM", "remaining binding": "99%"}
{"Structure (SMILES)": "CC1=C(C#N)C(c2ccc3c(c2)c(NC(=O)c2ccccc2C)nn3C)C(C#N)=C(C)N1", "observed": "cell-free assay", "concentration": "1 µM", "remaining binding": "100%"}
{"Structure (SMILES)": "c1cnn2ncc(-c3ccnc(N4CCC45COC5)n3)c2c1", "observed": "binding", "concentration": "1 µM", "remaining binding": "91%"}
{"Structure (SMILES)": "O=C(Nc1c[nH]nc1C(=O)NC1CCNCC1)c1cc(F)cc(F)c1", "observed": "binding", "concentration": "1 µM", "remaining binding": "86%"}
{"Structure (SMILES)": "N[C@H]1CCN(c2nccc(-c3cnn4ncccc34)n2)C1", "observed": "binding", "concentration": "1 µM", "remaining binding": "100%"}
{"Structure (SMILES)": "CNCc1ccccc1-c1csc([C@H](C)Nc2nc(C)nc3cc(OC)c(OC)cc23)c1", "observed": "cell-free assay", "concentration": "1 µM", "remaining binding": "100%"}
